MC4R antagonist = MC4R antagonists of cAMP signaling, primary screen, cell-based, TR-FRET, antagonist arm of biased-ligand search; Melanocortin receptor 4 (Homo sapiens), P32245; MC4R-expressing cells, MTII-stimulated cAMP, LANCE TR-FRET; inhibition, % at 6.5 µM; 0.48% of 360,000 active; AID 540295, 2011;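 active means inhibition above its plate's cutoff, the mean of tested wells on that plate plus 3 SD, cut at about 29% in these data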
Target sequence (P32245 whole entry, looked up): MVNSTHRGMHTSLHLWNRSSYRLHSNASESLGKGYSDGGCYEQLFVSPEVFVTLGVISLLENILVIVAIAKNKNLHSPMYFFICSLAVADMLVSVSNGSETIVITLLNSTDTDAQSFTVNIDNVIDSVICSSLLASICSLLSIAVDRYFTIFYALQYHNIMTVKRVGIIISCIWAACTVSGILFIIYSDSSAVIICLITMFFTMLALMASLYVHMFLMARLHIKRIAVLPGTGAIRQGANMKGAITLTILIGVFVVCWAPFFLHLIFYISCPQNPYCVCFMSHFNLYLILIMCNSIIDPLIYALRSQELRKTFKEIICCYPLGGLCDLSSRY
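System: U2OS cells stably expressing human melanocortin 4 receptor (MC4R). Reagent: Melanotan II challenge after compound preincubation. Doses: 6.5 µM. Times: 30-min compound, 1-h challenge, 1-h detection, room temperature. Measured by: TR-FRET with Eu-cAMP and labeled anti-cAMP, 671 nm. Replicates: singlicate.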
TAAR1 agonist = human TAAR1 agonists, primary screen, Fluo-8 calcium fluorescence, CHO RD-HGA16 cells; Trace amine-associated receptor 1 (Homo sapiens), Q96RJ0; vehicle wells 0%, saturating PEA agonist 100%; activation, % at 3 µM; 0.99% of 360,000 active;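 active means activation above the mean activation of all test compounds in the run plus 3 SD, cut at about 38% in these data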
Target sequence (Q96RJ0 whole entry, looked up): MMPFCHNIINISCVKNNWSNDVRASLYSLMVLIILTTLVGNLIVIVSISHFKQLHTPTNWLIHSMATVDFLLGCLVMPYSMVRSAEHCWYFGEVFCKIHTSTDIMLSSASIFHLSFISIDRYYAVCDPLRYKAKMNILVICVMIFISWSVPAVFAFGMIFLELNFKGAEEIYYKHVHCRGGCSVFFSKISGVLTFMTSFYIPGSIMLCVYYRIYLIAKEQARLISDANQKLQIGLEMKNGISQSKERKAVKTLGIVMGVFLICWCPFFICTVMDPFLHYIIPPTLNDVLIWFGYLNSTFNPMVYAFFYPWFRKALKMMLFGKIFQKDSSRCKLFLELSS
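Signal – calcium-sensitive Fluo-8 signal, excitation 470-495, emission 515-575 nm · System – RD-HGA16 (CHO) cells co-expressing Gα16 and hTAAR1 · Incubation – 17-24 h seeding, 75 min 37 °C dye, 30 min RT · Compound dosing – 3 µM single concentration · Repeats – no replicates (n 1)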
TAAR1 antagonist = human TAAR1 antagonists, primary screen, Fluo-8 calcium fluorescence, CHO RD-HGA16 cells; Trace amine-associated receptor 1 (Homo sapiens), Q96RJ0; antagonist; inhibition, % at 3 µM; 1.5% of 360,000 active; AID 624466, 2012;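 active means inhibition above a per-plate cutoff, the mean inhibition of test compounds on that plate plus 3 SD, cut at about 49% in these data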
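test system = CHO RD-HGA16 cells bearing hTAAR1 | replication = singlicate | controls = DMSO-only wells and EC80 β-PEA-stimulated wells | reagent = EC80 β-phenethylamine stimulus | read-out basis = percent inhibition of PEA-evoked calcium signal, max/basal emission ratio | schedule = seeding 17-24 h prior, 75-min 37 °C, 30-min RT dye loading | signal = kinetic Fluo-8 calcium fluorescence measurement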
B2AR ag = beta2AR agonists driving receptor internalization, primary screen, cell-based, FAP fluorogen, flow cytometry; Beta-2 adrenergic receptor (Homo sapiens), P07550; Am2.2-beta2AR cells; response, % (no concentration beside the values); 0.43% of 340,000 active; AID 504454, 2011;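 active means response above a set limit, near 3 SD of response in nonfluorescent compounds, cut at about 42% in these data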
MC4R barr agon = MC4R agonists recruiting beta-arrestin, primary screen, cell-based, luminescence, agonist arm of biased-ligand search | Melanocortin receptor 4 (Homo sapiens), P32245 | U2OS MC4R beta-arrestin complementation; percent of melanotan II response, DMSO zero | activation, % at 8.9 µM | 0.98% of 360,000 active;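 active means activation above a per-plate cutoff, the mean activation of sample wells on that plate plus 3 SD, cut at about 8% in these data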
m5-HT2A agonist = mouse Htr2a agonists via beta-arrestin recruitment, primary screen, cell-based, luminescence | 5-hydroxytryptamine receptor 2A (Mus musculus), P35363 | CHO-K1 mHTR2A beta-arrestin complementation; percent of 30 µM serotonin response | activation, % at 7.6 µM | 0.66% of 360,000 active;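 active means activation above a run cutoff, the mean activation of all tested compounds plus 3 SD, cut at about 14% in these data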
Numbers stand for hits; n = inactive; x = no result given. Only some compounds are listed: those with a hit (about 4.3% of all), similar ones and a draw of the others.

SMILES	MC4R antagonist	TAAR1 agonist	TAAR1 antagonist	B2AR ag	MC4R barr agon	m5-HT2A agonist
CN1CCN(/C=N/c2sc3c(c2C#N)CCCCC3)CC1	n	n	n	n	n	n
CCN1CCN(C2=CC3=CC(=C(C#N)C#N)CCC3CC2)CC1 (configuration not stated)	n	x	x	n	n	n
CC1CC(=O)Nc2ccccc2N1S(=O)(=O)c1ccc(C(F)(F)F)cc1 (configuration not stated)	n	n	n	n	n	n
O=C(NCc1ccncc1)C1Cc2c(-c3ccccc3Oc3ccccc3)ccnc2O1 (configuration not stated)	n	n	n	x	n	n
COc1cc(/C=C/C(=O)c2cccc([N+](=O)[O-])c2)cc(OC)c1OC	n	n	n	52	n	n
C[C@@H]1CN([C@H](C)CO)S(=O)(=O)c2ccc(C#Cc3ccccc3F)cc2O[C@@H]1CN(C)C(=O)Cc1ccccc1	n	n	n	x	n	n
CC(C)(C)[C@H]1COC(=O)[C@@H](Cc2ccc(F)cc2)CC/C=C/C[C@@H](CC(=O)N[C@@H](CO)Cc2ccccc2)C(=O)N1	n	n	52.0	n	n	n
N#Cc1c(/N=C/C=C/c2ccccc2)sc2c1CCCC2	n	n	n	n	n	16
O=C1c2ccccc2C(=O)N1CCC#Cc1ccc2cc(CCO)oc(=O)c2c1	n	n	72.0	n	n	n
O=C(Nc1nc(-c2ccccc2)cs1)c1ccc2c(=O)n3c(nc2c1)CCCCC3	n	n	59	n	n	n
COc1ccc(/C=C/C(=O)OCC(=O)N2CCCCCC2)c(OC)c1	n	n	n	n	n	n
CCc1nc(N)nc(N)c1-c1ccc(N(C)Cc2ccccc2)c([N+](=O)[O-])c1	n	38.7	75.8	n	n	n
CSCCC(C(=O)NC1CCCC1)n1c(-c2ccccn2)nc2ccccc21 (configuration not stated)	x	n	n	x	x	n
CCOC(=O)C1CCCN(C(=O)c2ccc(-c3ccccc3)cc2)CC1 (configuration not stated)	n	n	n	x	n	n
COc1ccc(OCC(=O)Nc2ccc3c(c2)OCO3)cc1	n	n	n	n	n	n
C=CCCC1CN(Cc2ccc(OC)cc2)S(=O)(=O)c2c(cccc2N2CCCCC2)O1 (configuration not stated)	x	n	n	x	x	x
CCOC(=O)c1c(C)nc2sc(C(=O)Nc3ccc(C(C)=O)cc3)c(N)c2c1-c1ccc(OC)cc1	n	n	55	n	n	n
Cc1c(C(=O)NCc2ccc(C(C)C)cc2)sc(=O)n1Cc1cccc(F)c1	n	47.9	53.3	x	n	n
COCCCNc1ccn2nc(-c3ccc(OCc4ccccc4)cc3)cc2n1	n	n	56	x	n	n
O=C(/C=C/c1ccccc1)OCC(=O)c1c[nH]c2ccccc12	n	n	n	n	9.3	n
COCCN1C(=O)/C(=C/c2ccc(N3CCCC3)cc2)SC1=S	n	52	50	n	n	n
COc1cc2c(cc1NC(=S)Nc1cccc(C)c1)oc1ccccc12	n	n	n	n	n	n
CCn1nc(C)cc1C(=O)n1nc(C)c(Sc2ncccn2)c1C	n	n	n	n	n	n
O=c1c2c(-c3ccccc3)csc2nc2c3ccccc3c(NCCN3CCOCC3)nn12	n	n	n	107	9.3	n
CCOC(=O)c1ccc(Nc2ncnc3c2cnn3C)cc1	n	n	n	n	n	n
SMILES	MC4R antagonist	TAAR1 agonist	TAAR1 antagonist	B2AR ag	MC4R barr agon	m5-HT2A agonist
Cc1ccc(NC(=S)Nc2cc(-c3ccccc3)[nH]n2)cc1Cl	n	n	n	n	8.9	n
CCC(=O)Nc1cc(-c2nn(C)c(=O)c3ccccc23)ccc1OC	n	n	n	n	n	n
Cc1ccccc1CN1CCN(C(C)C(=O)NNC(=O)c2ccc(F)cc2)CC1 (configuration not stated)	n	n	n	n	n	n
CCN1CCN(c2nc3c(c(=O)[nH]c(=O)n3C)n2CCSc2nc3ccccc3s2)CC1	n	n	n	n	n	n
CCCc1c(NC(=O)Nc2ccc(Cl)cc2Cl)cnn1-c1ccccc1	n	n	n	n	9.2	n
CSc1ccc(Cl)c(C(=O)NCCOc2cc(C(C)C)ccc2C)c1	n	n	49	n	n	n
COc1ccc(COc2ccsc2C(=O)Nc2ccc(Cl)cc2)cc1	n	n	n	n	8.7	n
OC[C@@H]1CN(Cc2ccc(-c3ccccc3)cc2)C[C@H](n2cnc3c(NCc4ccncc4)ncnc32)O1	n	n	n	x	n	n
COc1ccccc1CC(=O)O/N=C(\N)Cc1cccc2ccccc12	n	75	n	n	n	n
NC(=O)NN=C1CCC(O)CC1CC(=O)O (configuration not stated)	x	n	n	x	x	x
CN(C(=O)CN1C(=O)/C(=C/c2ccccc2Cl)SC1=S)C1CCS(=O)(=O)C1 (configuration not stated)	n	n	n	n	n	n
CCNS(=O)(=O)c1ccc(CCC(=O)Nc2cc(Cl)ccc2Oc2ccccc2)cc1	n	n	83	n	n	n
C=CC[C@H]1CC(C)=C[C@H](CC=C)N1C(=O)c1cc(COc2ccccc2SC)on1	n	n	52.8	n	n	n
O=C1CCCN1CCCNc1nc(NCc2cccs2)nc2ccsc12	n	92	99	x	n	n
Cc1cc(/C=N/NC(N)=S)c(C)n1-c1ccc(Cl)c(Cl)c1	n	n	50	n	n	n
COc1ccc(C(C(=O)NC2CCCCC2)N(C(=O)CCl)c2cccc(Cl)c2)cc1 (configuration not stated)	n	n	n	42	25	n
Cc1noc(C)c1S(=O)(=O)N1CCCc2nc(-c3ccccc3)ccc21	x	n	n	x	x	x
COc1ccccc1CNC(=O)c1oc2ccc(S(=O)(=O)N3CCOCC3)cc2c1C	n	n	n	n	n	n
CN[C@H]1C[C@H]2c3[nH]c4c(-c5ccccc5)cccc4c3CCN2C[C@H]1[C@H](C)O	x	n	n	x	x	x
Cn1nc(C(=O)Nc2ccc(Br)cc2)cc1C(=O)Nc1ccc(Br)cc1	n	n	n	n	n	n

Screens: PubChem BioAssay, several laboratories
